{"source": "ChEMBL document CHEMBL1123559", "about": "“Inhibition of phenylethanolamine N-methyltransferase (PNMT) by aromatic hydroxy-substituted 1,2,3,4,-tetrahydroisoquinolines: further studies on the hydrophilic pocket of the aromatic ring binding region of the active site” (J Med Chem, 1987)", "molecules": {"B1": {"name": "Phenylethanolamine N-methyltransferase (Bos taurus), P10938 (protein)", "chain": "MSGTDRSQAAGAVPDSDPGLAAVSSAYQRFEPRAYLRNNYAPPRGDLSCPDGVGPWKLRCLAQTFATGEVSGRTLIDIGSGPTIYQLLSACAHFEDITMTDFLEVNRQELRLWLREEPGAFDWSVYSQHVCLIEGKGESWQEKECQLRARVKRILPIDVHRPQPLGAGGLAPLPADALVSAFCLEAVSPDLASFQRALDHITTLLRPGGHLLLIGALEESWYLAGEARLAVVPVREEEVREALVRTATRCGICARTPMPAHLQTGVDDVKGIFFTRAQKKVGV"}}, "data": [{"compound": "COc1ccc2c(c1)C1CCC2[C@@H]1N", "assay": "(§1) In vitro inhibition of Phenylethylamine N-Methyltransferase (PNMT) using radiochemical assay expressed as Vmax", "units": {"Vmax": "nmol/min/mg"}, "values": [{"molecule": "B1", "Vmax": 0.23}]}, {"compound": "COc1cccc2c1C1CC2[C@H](N)C1", "assay": "as §1", "units": {"Vmax": "nmol/min/mg"}, "values": [{"molecule": "B1", "Vmax": 0.22}]}, {"compound": "N[C@@H]1CC2CC1c1cc(O)c(O)cc12", "assay": "as §1", "units": {"Vmax": "nmol/min/mg"}, "values": [{"molecule": "B1", "Vmax": 0.44}]}, {"compound": "COc1ccc2c(c1)C1CC2[C@H](N)C1", "assay": "as §1", "units": {"Vmax": "nmol/min/mg"}, "values": [{"molecule": "B1", "Vmax": 0.06}]}, {"compound": "N[C@@H]1CC2C[C@@H]1c1ccccc12", "assay": "(§2) In vitro inhibition of Phenylethylamine N-Methyltransferase (PNMT) using radiochemical assay.", "in_short": "(§3)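 Bovine adrenal PNMT, partially purified through isoelectric precipitation, was used with phenylethanolamine as the variable substrate. At least three inhibitor concentrations were tested, all below levels giving mixed kinetics. The mix held pH 8.0 phosphate, unlabeled AdoMet (10 μM stock) and [methyl-3H]AdoMet, run 30 min at 37 °C. After a borate quench, product was extracted into toluene/isoamyl alcohol and scintillation counted. Ki and mode came from 1/V vs 1/S plots.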", "units": {"Km": "µM"}, "values": [{"molecule": "B1", "Km": 392}]}, {"compound": "COc1ccc2c(c1)C1CCC2[C@@H]1N", "assay": "as §2", "in_short": "as §3", "units": {"Km": "µM"}, "values": [{"molecule": "B1", "Km": 294}]}, {"compound": "COc1cccc2c1C1CC2[C@H](N)C1", "assay": "as §2", "in_short": "as §3", "units": {"Km": "µM"}, "values": [{"molecule": "B1", "Km": 970}]}, {"compound": "COc1ccc2c(c1)C1CC2[C@H](N)C1", "assay": "as §2", "in_short": "as §3", "units": {"Km": "µM"}, "values": [{"molecule": "B1", "Km": 602}]}, {"system": "not listed separately", "assay": "Ratio of Vmax to Km", "parameters": "unit not given here", "values": [{"molecule": "COc1ccc2c(c1)C1CCC2[C@@H]1N", "note": "(some centres undefined)", "Ratio": 0.08}, {"molecule": "N[C@@H]1CC2CC1c1cc(O)c(O)cc12", "note": "(some centres undefined)", "Ratio": 0.06}, {"molecule": "N[C@@H]1CC2C[C@@H]1c1ccccc12", "Ratio": 0.01}, {"molecule": "COc1cccc2c1C1CC2[C@H](N)C1", "note": "(some centres undefined)", "Ratio": 0.02}, {"molecule": "COc1ccc2c(c1)C1CC2[C@H](N)C1", "note": "(some centres undefined)", "Ratio": 0.01}, {"molecule": "NC1C2CC[C@H]1c1ccccc12", "note": "(some centres undefined)", "Ratio": 0.12}]}, {"target": "T1, Phenylethanolamine N-methyltransferase (Bos taurus, UniProt P10938)", "T1 sequence (P10938 whole entry)": "B1 chain", "assay": "In vitro inhibition of bovine phenylethylamine N-methyl-transferase (PNMT) using radiochemical assay.", "units": {"Ki": "µM"}, "values": [{"molecule": "N[C@@H]1CC2CC1c1cccc(O)c12", "note": "(some centres undefined)", "Ki": "> 10000"}, {"molecule": "COc1ccc2c(c1)C1CCC2[C@@H]1N", "note": "(some centres undefined)", "Ki": 735}, {"molecule": "COc1cccc2c1C1CC2C[C@H]1N", "note": "(some centres undefined)", "Ki": "> 2000"}, {"molecule": "Oc1ccc2c(c1)CNCC2", "Ki": 2.6}, {"molecule": "COc1cccc2c1CNCC2", "Ki": 3.8}, {"molecule": "COc1ccc2c(c1)CNCC2", "Ki": 20}, {"molecule": "Oc1ccc2c(c1)CCNC2", "Ki": 7.8}, {"molecule": "COc1cccc2c1C1CC2[C@H](N)C1", "note": "(some centres undefined)", "Ki": "> 2000"}, {"molecule": "N[C@@H]1CC2CC1c1c(O)cccc12", "note": "(some centres undefined)", "Ki": "> 3000"}, {"molecule": "COc1ccc2c(c1)C1CC2[C@H](N)C1", "note": "(some centres undefined)", "Ki": 1260}, {"molecule": "COc1cccc2c1CCNC2", "Ki": 550}, {"molecule": "Oc1cc2c(cc1O)CNCC2", "Ki": 5.7}, {"molecule": "Oc1cccc2c1CCNC2", "Ki": 90}, {"molecule": "COc1ccc2c(c1)C1CC2C[C@H]1N", "note": "(some centres undefined)", "Ki": "> 2000"}, {"molecule": "COc1cccc2c1C1CCC2[C@@H]1N", "note": "(some centres undefined)", "Ki": 1100}, {"molecule": "Oc1cccc2c1CNCC2", "Ki": 1080}, {"molecule": "N[C@H]1C2CCC1c1cc(O)ccc12", "note": "(some centres undefined)", "Ki": 108}, {"molecule": "c1ccc2c(c1)CCNC2", "note": "[1,2,3,4-TETRAHYDROISOQUINOLINE]", "Ki": 10.3}, {"molecule": "N[C@H]1C2CCC1c1c(O)cccc12", "note": "(some centres undefined)", "Ki": "> 4000"}, {"molecule": "NS(=O)(=O)c1ccc2c(c1)CNCC2", "Ki": "[…]"}]}]}
